Results as given in ChEMBL document CHEMBL3046895, “Molecular mechanism of enantioselective inhibition of acetolactate synthase by imazethapyr enantiomers” (J Agric Food Chem, 2010).
Active and inactive are the calls of the source. The calls are words filed in the database; no cut-off is given here.

Key:
Format in all cases: protein assay
[1] = target: T1, Acetolactate synthase (Zea mays) (UniProt Q41768+Q41769); experiment: Inhibition of in vitro ALS activity in first leaf of the plant grew out Zea mays (maize) seedlings measured at 520 OD/ mg of protein/hr at 100 ug/L at 37 degC
T1 sequence (Q41768 whole entry, looked up): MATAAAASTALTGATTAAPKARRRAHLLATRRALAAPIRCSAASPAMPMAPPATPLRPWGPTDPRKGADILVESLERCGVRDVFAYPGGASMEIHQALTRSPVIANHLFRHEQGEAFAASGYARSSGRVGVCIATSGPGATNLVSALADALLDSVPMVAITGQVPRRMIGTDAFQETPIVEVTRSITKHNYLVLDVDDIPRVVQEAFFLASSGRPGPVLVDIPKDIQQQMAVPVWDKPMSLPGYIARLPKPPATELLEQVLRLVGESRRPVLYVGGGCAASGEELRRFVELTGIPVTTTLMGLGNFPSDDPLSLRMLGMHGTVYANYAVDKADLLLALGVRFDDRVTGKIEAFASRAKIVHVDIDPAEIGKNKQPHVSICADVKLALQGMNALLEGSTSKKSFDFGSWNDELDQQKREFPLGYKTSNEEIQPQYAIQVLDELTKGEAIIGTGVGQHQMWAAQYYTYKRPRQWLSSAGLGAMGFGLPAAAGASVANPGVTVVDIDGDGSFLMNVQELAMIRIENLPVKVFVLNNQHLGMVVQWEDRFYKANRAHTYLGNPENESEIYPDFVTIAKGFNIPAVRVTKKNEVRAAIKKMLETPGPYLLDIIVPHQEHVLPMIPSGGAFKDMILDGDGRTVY
T1 sequence (Q41769 whole entry, looked up): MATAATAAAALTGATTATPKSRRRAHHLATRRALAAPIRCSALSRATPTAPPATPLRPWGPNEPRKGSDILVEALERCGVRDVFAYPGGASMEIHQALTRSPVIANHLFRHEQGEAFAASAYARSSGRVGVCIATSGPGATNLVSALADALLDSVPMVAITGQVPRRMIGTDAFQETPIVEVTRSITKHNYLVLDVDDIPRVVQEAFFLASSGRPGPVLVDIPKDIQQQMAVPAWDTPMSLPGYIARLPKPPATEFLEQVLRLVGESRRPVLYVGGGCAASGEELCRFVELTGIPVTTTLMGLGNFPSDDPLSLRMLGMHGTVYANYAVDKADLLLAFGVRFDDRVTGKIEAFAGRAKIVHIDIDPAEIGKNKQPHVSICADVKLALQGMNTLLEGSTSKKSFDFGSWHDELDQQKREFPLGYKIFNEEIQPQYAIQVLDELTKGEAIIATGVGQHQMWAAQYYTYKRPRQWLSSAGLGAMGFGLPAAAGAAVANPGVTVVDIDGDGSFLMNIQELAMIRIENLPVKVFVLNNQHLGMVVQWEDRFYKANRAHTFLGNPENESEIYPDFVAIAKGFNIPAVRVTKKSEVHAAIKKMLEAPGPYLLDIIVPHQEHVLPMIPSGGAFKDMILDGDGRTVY
Procedure, shortened: (§1)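 Maize seedlings were treated in vivo, once the first leaf emerged, with herbicide in distilled water at 0, 100, 200, 400 and 800 μg L-1. Uppermost-expanded leaves were harvested 24 h later. ALS was extracted, precipitated with 50% (NH4)2SO4 at 4 °C, and assayed with 30 mM pyruvate, TPP and FAD at pH 7 for 1 h at 37 °C. Acetoin was read at A520 and normalised to Coomassie protein.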

[2] = target: T1, Acetolactate synthase (Zea mays); experiment: Inhibition of in vitro ALS activity in first leaf of the plant grew out Zea mays (maize) seedlings measured at 520 OD/ mg of protein/hr at 400 ug/L at 37 degC; procedure, shortened: as §1
[3] = target: T1, Acetolactate synthase (Zea mays); experiment: Inhibition of in vitro ALS activity of Zea mays (maize) at 200 ug/L at 37 degC
Procedure, shortened: (§2)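 ALS came from uppermost-expanded leaves of 5-day maize seedlings, using a 50% (NH4)2SO4 pellet. Inhibitor was dried from acetone in the tubes at 0, 0.04, 0.2, 1, 5 and 25 mg L-1. The assay used 30 mM pyruvate, 1 mM MgCl2, 1 mM TPP, 20 μM FAD and 50 mM K-phosphate at pH 7, run for 1 h at 37 °C. It was stopped with H2SO4, decarboxylated for 15 min at 60 °C, developed with creatine/α-naphthol, and read at A520.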

[4] = target: T1, Acetolactate synthase (Zea mays); experiment: Inhibition of in vitro ALS activity in first leaf of the plant grew out Zea mays (maize) seedlings measured at 520 OD/ mg of protein/hr at 200 ug/L at 37 degC; procedure, shortened: as §1
[5] = target: T1, Acetolactate synthase (Zea mays); experiment: Inhibition of in vitro ALS activity of Zea mays (maize) at 25 mg/L at 37 degC; procedure, shortened: as §2
[6] = target: T1, Acetolactate synthase (Zea mays); experiment: Inhibition of in vitro ALS activity in first leaf of the plant grew out Zea mays (maize) seedlings measured at 520 OD/ mg of protein/hr at 800 ug/L at 37 degC; procedure, shortened: as §1

CCc1cnc(C2=NC(C)(C(C)C)C(=O)N2)c(C(=O)O)c1 (racemic)
OD [1]: 7.6 h⁻¹
OD [2]: 2.26 h⁻¹
inhibition [3]: 19.8%
OD [4]: 4.41 h⁻¹
inhibition [5]: Active
OD [6]: 1.9 h⁻¹

CCc1cnc(C2=N[C@](C)(C(C)C)C(=O)N2)c(C(=O)O)c1
OD [1]: 7.14 h⁻¹
OD [2]: 1.56 h⁻¹
inhibition [3]: 28.9%
OD [4]: 3.39 h⁻¹
inhibition [5]: Active
OD [6]: 0.97 h⁻¹

CCc1cnc(C2=N[C@@](C)(C(C)C)C(=O)N2)c(C(=O)O)c1
OD [1]: 7.96 h⁻¹
OD [2]: 3.18 h⁻¹
inhibition [3]: 3.8%
OD [4]: 6.34 h⁻¹
inhibition [5]: Active
OD [6]: 2.06 h⁻¹
